From PMC5084670 (Cancer Science, 2016)

Legend:
GLI1 = GLI1 expression in normal skin samples by RT-PCR; assay type: in vivo, human
In short: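 Adult Asian patients with advanced solid tumors took oral test compound once daily in 28-day cycles after a 7-day single-dose run-in. Normal skin was sampled before treatment, at the end of cycle 1, and within 14 days after the last dose. RNA was extracted and analysed by RT-PCR to estimate GLI1 expression as a marker of Hh pathway activation.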

[1] = test system: primary human muscle cells; settings: cited from earlier work
[2] = cited from earlier work
[3] = patients from Europe and the USA, CLDE225X2101 study

Cc1c(C(=O)Nc2ccc(N3C[C@@H](C)O[C@@H](C)C3)nc2)cccc1-c1ccc(OC(F)(F)F)cc1 [Sonidegib]
Inhibition in GLI1 (normal skin, end of cycle 1 vs before treatment) (GLI1; group 1, 400 mg, four patients): 32–88%
Inhibition in GLI1 (normal skin, end of cycle 1 vs before treatment) (GLI1; group 1, 600 mg, nine patients): 73–96%
Inhibition in GLI1 (normal skin, end of cycle 1 vs before treatment) (GLI1; group 2, 400 mg, six patients): 6.8–95%
Inhibition in GLI1 (normal skin, end of cycle 1 vs before treatment) (GLI1; group 2, 600 mg, two patients): 53–83%
GLI1 expression in normal skin samples (GLI1; paired samples from 22 patients, all except one patient): decreased GLI1 expression
Effect on muscle cells [1]: induce muscle contraction and muscle fiber twitching
Rhabdomyolysis, patients ([2]; CLDE225X2101 study): three
Half-life (t 1/2) ([2]; as reported in non-Asian patients): ~ 28 days
AUClast ([2]; cycle 1 day 15, 400 mg, non-Asian patients (CLDE225X2101)): 8806 ng·h/mL
Maximum tolerated dose (MTD), once daily [2, 3]: 800 mg q.d.
Maximum tolerated dose (MTD), twice daily [2, 3]: 250 mg b.i.d.
